Experimental data published in the EternaBench riboswitch data.

System: MS2 coat protein
Assay: apparent Kd, MS2 coat protein; higher = weaker binding; RNA-MaP array; FMN 200 µM where present
Summary of the method: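 Stalled E. coli RNA polymerase produced the designs on Illumina sequencing-chip clusters. SNAP-549-labelled MS2 coat protein was added from 0.7 or 1.5 nM, doubling to 3 µM, without and then with constant ligand, in 100 mM Tris-HCl pH 7.5, 80 mM KCl, 4 mM MgCl2, BSA, DTT, yeast tRNA and Tween-20. The apparent Kd is the median of filtered per-cluster fits of green signal normalised to red-channel RNA signal and control-cluster median Fmax.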

[1] = designed as: OFF switch for flavin mononucleotide, no ligand
[2] = ligand present: flavin mononucleotide, designed as: OFF switch for flavin mononucleotide
[3] = designed as: ON switch for flavin mononucleotide, no ligand
[4] = ligand present: flavin mononucleotide, designed as: ON switch for flavin mononucleotide

| Sequence | apparent Kd [1] [nM] | apparent Kd [2] [nM] | apparent Kd [3] [nM] | apparent Kd [4] [nM] |
| --- | --- | --- | --- | --- |
| AUAUAGAUGGUCAGGAUAUGCUAGUGGUAACAGUAGCAGAAGGGACAUGAGGAUCACCCAUGUGGAUACUGCGC | 25.4 | 85.9 |  |  |
| GAUACACAUGAGGAUCACCCAUGUUAGGAUAUUAGCGGGAAAGCUGUCAGACAGUCGAUGAGAAGGAACAGGAG | 32.5 | 31.6 |  |  |
| CAAUUUAGCGAGAAGGAGCGCCCGUAGGUACAUGAGGAUCACCCAUGUCCUUUGUGCUCUACGCGCUAGGAUAUCGAGAAACAG | 13.5 | 98.7 |  |  |
| GCAAAACAUGAGGAUCACCCAUGUCAACAAAAUCAAGGAUAUGAGCCGGCAAUGCCAGCAUCAGAAGGUGAACCUU |  |  | 81.9 | 86.5 |
| GUCGGAAACGACAAAAGUAGCAUACGAGAAGGUUGAUCCAAGACAUGAGGAUCACCCAUGUAGAUAGAGGAUAUUGAAUGCUAC |  |  | 310 | 244 |
| AUAGCUCUCUAGAAGGUCCAACCAGUAUACCAUCAGGUAUAUACGGUAGGGAGGAUAUGGGACAUGAGGAUCACCCAUGUGUAG |  |  | 57.8 | 44.8 |
| GCAUUUUAUGCAGGAUAUUGAAUUCGGAUUAAACAAGAAGGGCAUAACAUGAGGAUCACCCAUGUUUUAUAGGUAUCUAUGAAC | 53.1 | 116 |  |  |
| UUUUAACAUGAGGAUCACCCAUGUCGUUCAAAUCAAGGAUAUCAAGCGUGUGCGCACGCUUGAGAAGGUGAAGCUC |  |  | 54.2 | 191 |
| GUAGCAUACCGAGGAUAUUCAUUACAUGAGGAUCACCCAUGUUUUAUAGGCCGAUUACGGCCUUGGGAGAAGGCGGAAUGCUAC |  |  | 14.8 | 11.1 |
| UAGUAGUGAGGAUAUACAUGGAUAUACAUUCAUGUGGACCUACAUGAGGAUCACCCAUGUAGAAGGCACUACUA | 41.9 | 91.4 |  |  |
| GAUUCGGGAGGAUAUACAUGAGGAUCACCCAUGUGUUUUUUAUGUGUUAUGUUAUCAUGUAGAAGGUUUGGGUC | 151 | 195 |  |  |
| AACCAGUUGGUAGGAUAUGGUGCAGUGCUCGUACCAGAAGGACCAACAUGAGGAUCACCCAUGUUGGAAAGUCAACAUUAAUGA | 6.23 | 16.4 |  |  |
| GAGCCCUAAGGAUAUAGAAGGUCCAACAUGAGGAUCACCCAUGUACGGUGUGGACGUGGGCUAGAAGGUGGAACUU | 188 | 147 |  |  |
| UUUCCCUGGCAAGGAUAUCCUGUGCGGUUCCGGCUCGUGUCUGUUACAUGAGGAUCACCCAUGUGGGAGAAGGUGCCUGUGGCU | 53.2 | 232 |  |  |
| CGUCCUUAGUGAGGAUAUCAGAAAAUACGGAAAUGAGAAGGCACAUGAGGAUCACCCAUGUAAAUAACGGCCGGUCUUGGCAGC | 7.96 | 21.6 |  |  |
| GUAGUGUAUGUAGGAUAUGUGAAGGAAACCUUUACAGAAGGACAUGAGGAUCACCCAUGUAUUACAGUCAGCAAUCUGACUGUU | 28.4 | 107 |  |  |
| GAAAACGGAGAGGAUAUUUGAGAUCAAAGCUCCAAAGAAGGCUCCACAUGAGGAUCACCCAUGUGGUCUUCAAU | 14.6 | 107 |  |  |
| UCUGAUAUUCCCGUGCCUCCAACACAGGAUAUCCGUCACAACAUGAGGAUCACCCAUGUCCGGGAGGAGAAGGGUGUGGAGAGU |  |  | 91.3 | 21.5 |
| GUAGCAUACCGAGGAUAUUCACCGGAAAACCGGACAUGAGGAUCACCCAUGUGGCGAAAGCCUUGGGAGAAGGCGGAAUGCUAC |  |  | 135 | 19.9 |
| UGAUAGGACAGAGGAUAUACAGAUAGGAUCUACUAUCCUCCUUAAAUAACAUGAGGAUCACCCAUGUAGAAGGCUGUCCUAUCU | 26.5 | 182 |  |  |
| CUUGUUUAUGUGAGGAUAUACUGUUAGUAAUGUUUGUAGAAGGUACAUGAGGAUCACCCAUGUUUAUUUCCUUU | 14.2 | 13.1 |  |  |
| CGCUGGUGACAGCAUCCAUCAAAACAUGAGGAUCACCCAUGUAGAAGGCUGUACGGUUACCGUACAGAGGAUAUACAAUGAUGC | 15.1 | 28.4 |  |  |
| ACUAAGGAGGUAGGAUAUUGUGUGGUGGCCGGGCUCCCACGGCGAGCGGCACAAGAAGGAUCCCAACAUGAGGAUCACCCAUGU |  |  | 48.9 | 26.1 |
| AAUCGGGAGCAGAAGGCAUGUCAUAAGACAUGAGGAUCACCCAUGUAGUUAAGAUGAAAAUCGCAUGAGGAUAUGCUCCCGUAA |  |  | 115 | 18.5 |

| Sequence | apparent Kd [1] [nM] | apparent Kd [2] [nM] | apparent Kd [3] [nM] | apparent Kd [4] [nM] |
| --- | --- | --- | --- | --- |
| UGAAAUCAUGUAGGAUAUGCAUGGCGAAGCUACGCAGAAGGACAUGAGGAUCACCCAUGUUCUGGCUACCGGAUACGGUGGCAA | 22 | 105 |  |  |
| AAAAUCUAUAGAGGAUAUCCAUACGCUGCAUACGGAGAAGGCUAACAAUCAUGAGGACAUGAGGAUCACCCAUGUUGUGACCAU |  |  | 17.6 | 9.82 |
| UGGUACAUCGGAGGAUAUCAUGUAGAUACAUGAGGAUCACCCAUGUCGUACGAUAGUACGGAGAUUGAGAAGGCCGAUGUACCU |  |  | 30.5 | 16.6 |
| GUAGCAUACCGAGGAUAUUCAGGGCGUGGUUAAACAUGAGGAUCACCCAUGUGGCGAAAGCCUAGGGAGAAGGCGGAAUGCUAC |  |  | 28.7 | 22.5 |
| UGUCAGAUGGUAGGAUAUUCAUAUCGAGUGACCCUUUCAUAACAUGAGGAUCACCCAUGUCGGUGGGAGAAGGGCCGUAUGGUG | 29.8 | 30.3 |  |  |
| GGCUGGUAGCUAGGAUAUGGGCGGUCACAUGAGGAUCACCCAUGUCAACAUCAAAACCAGAUUAACCAGAAGGAGCUGCGGGUU |  |  | 36 | 37.8 |
| GGAAAACAUGAGGAUCACCCAUGUGAGGAUAUCGAUGUCCAAAAAAAAGUGCGGGACUCGAGAAGGCACUUGGU | 57.1 | 58.4 |  |  |
| CCCAGCUAUGUGAGGAUAUUCACAUCGAUGGUAGUGAAGAAGGCACAUGAGGAUCACCCAUGUUGGUUGCCGAU | 19.4 | 28.7 |  |  |
| AAGUAGAUCCGAGGAUAUACAAUCCGGAAACGGUACAUGAGGAUCACCCAUGUAGAAGGCGGAUCUACAGGUACUAAAGUACCU | 5.58 | 7.98 |  |  |
| UCAUUUAAUACAGGAUAUGUUAGUAUACAGUAGAUUGGUUAUUACAUAAUAACAGAAGGGUAGAACAUGAGGAUCACCCAUGUA |  |  | 265 | 96.2 |
| ACAUGAGGAUCACCCAUGUGUACAUAGGAUAUUGAUGAUUAUGGUUUAAGAAAAGUAAUUGCCCACAAGAAGGAUGCCUCAUCU |  |  | 36.5 | 27.7 |
| GUCAGCUCGUGAGGAUAUACAACACUGCUUCGGCAGGGUAUUAAGAUCACAUGAGGAUCACCCAUGUAGAAGGCACGAGCUGAU | 12.7 | 173 |  |  |
| AAUAACAGAGGAUAUACUGUUUUAUGUGUUUGUUGUUUUGAACAUGAGGAUCACCCAUGUAGAAGGCUGAUUAA | 35.3 | 33.5 |  |  |
| UCGUGAAGGAUAGGAUAUGGACAUGAGGAUCACCCAUGUACAUGGGAAUGUAUACUGAAUUUGUACUAGAAGGGUUACAUAAAU | 49.8 | 36.6 |  |  |
| UGUCGGAGCAGAGGAUAUUACAUGAGGAUCACCCAUGUAUGAACCAAUAGCUGAAAACAGCAAUGUAAGAAGGCUGCUCCGACA | 11.5 | 176 |  |  |
| UUGGGUUUGCGAGGAUAUCGUUUGUGAUUUGAUCGAGAAGGCGCUAUUUAAAUUAUUUUAACAUUACAUGAGGAUCACCCAUGU |  |  | 19.1 | 17.2 |
| UUUGGGAACUCUAUGGGCCGCUACAUGAGGAUCACCCAUGUGCAGGAUAUAGGCGUUACUACCACCUAGAAGGGCACAGAAUGA | 32.5 | 47.6 |  |  |
| GUCAGCUCGUGAGGAUAUACAACACUGCUUCGCCAGUGUAUUAAGAUCACAUGAGGAUCACCCAUGUAGAAGGCACGAGCUGAU | 14.4 | 216 |  |  |
| GGCGGCGCGGGCCACCGCAGAACCAGAAGGACAUGAGGAUCACCCAUGUAACAAAACAGGGCGGUGUAGGAUAUGGCAGGCCCG | 41.9 | 89.5 |  |  |
| UUUGCAUUCCGAGGAUAUUCAGAUAAUAACUACACAUGAGGAUCACCCAUGUGGCGAUAGCCUAGGGAGAAGGCGGUUUGCUUU |  |  | 19.7 | 20.9 |
| GGACGGUUAGUCAGGAUAUGCUCUACCUCGGUAGAGCAGAAGGGACAUGAGGAUCACCCAUGUGAUAACUGUUC | 27.4 | 34.8 |  |  |
| GCUGCAUAGGCAGGAUAUGCAAUAAUUCGAAUAAAAUAUAACGGAUUAACAUGAGGAUCACCCAUGUAGAAGGGCCUGUGCAGU | 5.73 | 5.49 |  |  |
| AGUUGUUCAGGAUAUGGUGUGUUAUACAUGAGGAUCACCCAUGUGGGUCCUGGUUUGGCCUCAGAAGGGAAUGUUG | 636 | 518 |  |  |
| CGCUGAGCGGUGAGGAUAUCGUGUUCGAAAGAACGUGAGAAGGCACAUGAGGAUCACCCAUGUGAUCCUCAUCG | 17.1 | 28.1 |  |  |
